Target: Voltage-dependent L-type calcium channel subunit alpha-1C (Oryctolagus cuniculus, UniProt P15381)
Assay: Antagonist activity at rabbit CaV1.2alpha1C transfected in HEK293 cells by FLIPR assay
Summary of the method: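 HEK293 cells stably transfected with rabbit CaV1.2α1C cDNA, plated at 4 × 10⁴ cells/well and cultured 4 days in DMEM with 10% FBS. Calcium influx is read on a FLIPR Tetra with a Fluo-8 no-wash calcium dye.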

Chain of Voltage-dependent L-type calcium channel subunit alpha-1C (P15381 whole entry): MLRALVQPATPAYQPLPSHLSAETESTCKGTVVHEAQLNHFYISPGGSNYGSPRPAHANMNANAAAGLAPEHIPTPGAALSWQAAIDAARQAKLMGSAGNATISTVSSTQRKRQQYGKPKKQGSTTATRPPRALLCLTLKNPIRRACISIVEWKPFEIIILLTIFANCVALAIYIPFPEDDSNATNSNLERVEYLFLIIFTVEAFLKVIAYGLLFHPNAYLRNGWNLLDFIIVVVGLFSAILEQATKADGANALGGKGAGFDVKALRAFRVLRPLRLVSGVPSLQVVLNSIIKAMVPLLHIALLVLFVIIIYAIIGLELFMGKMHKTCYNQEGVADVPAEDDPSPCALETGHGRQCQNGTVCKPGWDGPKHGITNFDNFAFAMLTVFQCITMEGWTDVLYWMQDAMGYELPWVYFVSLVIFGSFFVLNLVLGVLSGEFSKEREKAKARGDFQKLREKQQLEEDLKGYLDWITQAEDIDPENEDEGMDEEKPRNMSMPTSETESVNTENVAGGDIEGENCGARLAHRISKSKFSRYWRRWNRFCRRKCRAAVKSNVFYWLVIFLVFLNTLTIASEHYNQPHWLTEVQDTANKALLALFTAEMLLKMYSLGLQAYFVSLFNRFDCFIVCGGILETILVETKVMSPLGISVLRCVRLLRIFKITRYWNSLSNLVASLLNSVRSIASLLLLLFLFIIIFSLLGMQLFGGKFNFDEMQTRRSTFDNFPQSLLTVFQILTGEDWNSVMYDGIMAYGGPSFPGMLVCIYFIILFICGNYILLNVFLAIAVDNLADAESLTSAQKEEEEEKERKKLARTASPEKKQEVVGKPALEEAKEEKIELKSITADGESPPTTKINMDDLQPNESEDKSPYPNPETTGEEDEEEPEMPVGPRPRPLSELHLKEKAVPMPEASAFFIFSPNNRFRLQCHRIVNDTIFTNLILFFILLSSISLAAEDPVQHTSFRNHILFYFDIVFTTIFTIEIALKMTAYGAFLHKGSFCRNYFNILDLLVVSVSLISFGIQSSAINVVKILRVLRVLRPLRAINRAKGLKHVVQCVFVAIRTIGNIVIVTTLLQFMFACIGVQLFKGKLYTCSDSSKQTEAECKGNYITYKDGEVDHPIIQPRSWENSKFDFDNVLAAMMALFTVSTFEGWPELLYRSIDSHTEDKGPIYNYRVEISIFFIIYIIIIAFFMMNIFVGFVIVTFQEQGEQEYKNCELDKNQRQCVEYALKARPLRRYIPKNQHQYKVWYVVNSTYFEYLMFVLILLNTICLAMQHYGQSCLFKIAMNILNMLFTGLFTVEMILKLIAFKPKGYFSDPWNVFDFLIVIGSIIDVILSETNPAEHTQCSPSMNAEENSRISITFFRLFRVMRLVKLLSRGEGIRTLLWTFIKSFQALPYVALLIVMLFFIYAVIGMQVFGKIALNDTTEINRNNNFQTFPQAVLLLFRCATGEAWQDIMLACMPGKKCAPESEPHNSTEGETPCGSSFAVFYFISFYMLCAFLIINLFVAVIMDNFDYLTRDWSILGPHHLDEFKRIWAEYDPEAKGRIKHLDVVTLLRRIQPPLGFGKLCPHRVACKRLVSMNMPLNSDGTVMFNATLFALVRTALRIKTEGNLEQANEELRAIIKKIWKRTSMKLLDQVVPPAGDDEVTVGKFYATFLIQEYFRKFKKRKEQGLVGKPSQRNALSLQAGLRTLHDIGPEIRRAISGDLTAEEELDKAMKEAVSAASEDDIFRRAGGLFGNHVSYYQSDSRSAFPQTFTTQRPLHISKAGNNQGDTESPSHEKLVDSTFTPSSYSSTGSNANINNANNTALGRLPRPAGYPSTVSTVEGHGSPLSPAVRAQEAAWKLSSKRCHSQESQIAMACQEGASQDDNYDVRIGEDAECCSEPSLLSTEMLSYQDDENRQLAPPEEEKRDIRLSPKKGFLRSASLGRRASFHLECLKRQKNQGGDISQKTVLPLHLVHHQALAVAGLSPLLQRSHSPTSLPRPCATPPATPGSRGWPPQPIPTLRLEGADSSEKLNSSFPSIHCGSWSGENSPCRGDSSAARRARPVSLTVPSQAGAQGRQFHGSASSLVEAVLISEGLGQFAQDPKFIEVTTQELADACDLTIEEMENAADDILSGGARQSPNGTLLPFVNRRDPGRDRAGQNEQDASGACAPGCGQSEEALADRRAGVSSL

Row | SMILES | IC50 [µM]
1 | O=c1cc(O)n(CCc2cccc(C(F)(F)F)c2)c(=O)n1[C@@H]1C[C@@H]2CC[C@H]1C2 | 100
2 | O=c1cc(O)n(CCc2cccc(C(F)(F)F)c2)c(=O)n1[C@H]1C[C@H]2CC[C@@H]1C2 | > 100
3 | CC(Cn1c(O)cc(=O)n(C2CC3CCC2C3)c1=O)c1cccc(Cl)c1 (stereo not given) | 5.1
4 | CC(C)(Cn1c(O)cc(=O)n(C2CCCC2)c1=O)c1cccc(Cl)c1 | 12.6
5 | O=c1cc(O)n(CC2(c3ccc(Cl)cc3)CC2)c(=O)n1C1CCCC1 | > 100
6 | COC(=O)[C@H](Cc1ccccc1)n1c(O)cc(=O)n(C2CCCC2)c1=O | > 100
7 | O=c1cc(O)n(CCC(c2ccccc2)c2ccccc2)c(=O)n1C1CCCC1 | 4.7
8 | O=c1cc(O)n(-c2cccc(C(F)(F)F)c2)c(=O)n1C1CCCC1 | > 100
9 | C[C@H](c1cccc2ccccc12)n1c(O)cc(=O)n(CCc2cccc(Cl)c2)c1=O | 10
10 | CCOC(=O)[C@@H]1CCC[C@@H]1n1c(=O)cc(O)n(CCc2cccc(Cl)c2)c1=O | 12.6
11 | O=c1cc(O)n(CCc2cccc(Cl)c2)c(=O)n1[C@H]1CCC[C@@H]1O | > 100
12 | O=C(O)[C@H]1CC[C@@H](n2c(=O)cc(O)n(CCc3cccc(Cl)c3)c2=O)C1 | > 100
13 | C[C@H]1[C@H](n2c(=O)cc(O)n(CCc3ccc(Cl)cc3)c2=O)C[C@@H]2C[C@H]1C2(C)C | > 100
14 | CC1(C)[C@@H]2CC[C@H](Cn3c(=O)cc(O)n(CCc4ccc(Cl)cc4)c3=O)[C@H]1C2 | > 100
15 | CC1(C)[C@@H]2CC[C@@]1(C)[C@@H](n1c(=O)cc(O)n(CCc3ccc(Cl)cc3)c1=O)C2 | > 100
16 | O=c1cc(O)n(CCc2ccc(Cl)cc2)c(=O)n1[C@H]1C[C@H]2CC[C@@H]1C2 | 100
17 | O=c1cc(O)n(CCc2ccc(Cl)cc2)c(=O)n1C[C@H]1CCCO1 | > 100
18 | C[C@H](C1CCCCC1)n1c(=O)cc(O)n(CCc2ccc(Cl)cc2)c1=O | > 100
19 | C[C@@H]1[C@@H](n2c(=O)cc(O)n(CCc3cccc(Cl)c3)c2=O)C[C@H]2C[C@@H]1C2(C)C | > 100
20 | C[C@H]1[C@H](n2c(=O)cc(O)n(CCc3cccc(Cl)c3)c2=O)C[C@@H]2C[C@H]1C2(C)C | > 100
21 | CC1(C)[C@@H]2CC[C@@]1(C)[C@@H](n1c(=O)cc(O)n(CCc3cccc(Cl)c3)c1=O)C2 | > 100
22 | O=c1cc(O)n(CCc2cccc(Cl)c2)c(=O)n1[C@@H]1C[C@@H]2CC[C@H]1C2 | > 100
23 | O=c1cc(O)n(CCc2cccc(Cl)c2)c(=O)n1[C@H]1C[C@H]2CC[C@@H]1C2 | > 100
24 | C[C@H](C1CCCCC1)n1c(=O)cc(O)n(CCc2cccc(Cl)c2)c1=O | > 100
25 | C[C@@H](C1CCCCC1)n1c(=O)cc(O)n(CCc2cccc(Cl)c2)c1=O | > 100
26 | CC1(C)CCC[C@H]1n1c(=O)cc(O)n(CCc2cccc(Cl)c2)c1=O | 4.7
27 | O=c1cc(O)n(CCc2cccc(Cl)c2)c(=O)n1C1CCCC1 | > 100
28 | C[C@@H](C1CCCCC1)n1c(=O)cc(O)n(CCc2ccc(Cl)cc2)c1=O | > 100
29 | C[C@H]1CCC[C@H]1n1c(=O)cc(O)n(CCc2ccc(Cl)cc2)c1=O | 10
30 | C[C@@H]1CCC[C@@H]1n1c(=O)cc(O)n(CCc2ccc(Cl)cc2)c1=O | 5.1

From BindingDB's records for doi:10.1021/jm4005048 (Northwestern University, 2013)
